Publication PMC4887403 (Bioorganic & medicinal chemistry letters, 2016)

Key:
[1] = system: asexual parasites of the chloroquine-sensitive 3D7 strain of P. falciparum; assay: asexual blood stage assay; format: cell-based; details: Plasmodium falciparum, 3D7, read-out: asexual activity (IC50, text)
Procedure, shortened: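 Asexual blood-stage parasites of chloroquine-sensitive P. falciparum 3D7 are tested with test compound in an 11-point dose-response, in duplicate. Each run includes a positive control and a DMSO negative control.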

HepG2 cells = assay: HepG2 cell viability; format: cell-based; details: highest concentration tested 46 µM
Procedure, shortened: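 HepG2 cells are incubated with test compound to measure general cytotoxicity as cell viability. The assay uses an 11-point dose-response in duplicate, with a positive control and a DMSO negative control.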

malaria transmission = details: mouse model; cited from earlier work

Structure (SMILES)	IC50 [1] [nM]	other results
Cn1c(=O)n(-c2cccc(C(F)(F)F)c2)c2c3cc(-c4ccc(N)cc4)ccc3ncc21 [Compound 35]	< 100	–
Cn1c(=O)n(-c2cccc(C(F)(F)F)c2)c2c3cc(-c4cccc(N)c4)ccc3ncc21 [Compound 37]	< 100	–
Cn1c(=O)n(-c2ccc(C#N)cc2)c2c3cc(-c4ccc(N)nc4)ccc3ncc21 [Compound 60]	–	HepG2 cytotoxicity (HepG2 cells): no measurable HepG2 cytotoxicity
Nc1ccc(-c2ccc3ncc4ccc(=O)n(-c5cccc(C(F)(F)F)c5)c4c3c2)cn1 [Torin 2]	–	efficacy for blocking malaria transmission (malaria transmission): efficacy for blocking malaria transmission in a mouse model
